Results: ChEMBL document CHEMBL1153746, “Mansouramycins A-D, cytotoxic isoquinolinequinones from a marine streptomycete” (J Nat Prod, 2009)

How the values were obtained:
Assay type in all cases: functional, cell-based
CWR22R = assay: Cytotoxicity against human 22Rv1 cells after 4 days by propidium iodide assay; details: 22Rv1, 96 h
Method in brief: (§1)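 Monolayer cell proliferation assay across a panel of up to 36 human tumour lines covering 14 solid tumour types. Lines came either from patient tumours grown as subcutaneous xenografts in NMRI nu/nu mice or from culture collections (ATCC, NCI, DSMZ). Potency is given as IC50.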

[1] = Cytotoxicity against human LXFL 529L cells after 4 days by propidium iodide assay; details: 96 h; method in brief: as §1
[2] = Cytotoxicity against human 1322 cells after 7 to 20 days by clonogenic assay
Method in brief: (§2)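 Colony formation assay for clonogenicity. Cell suspensions were prepared from patient-derived human tumour xenografts, kept by serial subcutaneous passage in NMRI nu/nu mice. Cells were embedded and incubated in culture medium containing soft agar. Potency is given as IC50.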

[3] = Cytotoxicity against human MAXF 401NL cells after 4 days by propidium iodide assay; details: 96 h; method in brief: as §1
[4] = Cytotoxicity against human 243 cells after 7 to 20 days by clonogenic assay; method in brief: as §2
PANC-1 = assay: Cytotoxicity against human PANC1 cells after 4 days by propidium iodide assay; details: PANC-1, 96 h; method in brief: as §1
DU-145 = assay: Cytotoxicity against human DU145 cells after 4 days by propidium iodide assay; details: DU-145, 96 h; method in brief: as §1
[5] = Cytotoxicity against human 1218L cells after 4 days by propidium iodide assay; details: 96 h; method in brief: as §1
[6] = Cytotoxicity against human PC3M cells after 4 days by propidium iodide assay; details: PC-3M, 96 h; method in brief: as §1
SF-268 = assay: Cytotoxicity against human SF268 cells after 4 days by propidium iodide assay; details: SF-268, 96 h; method in brief: as §1
[7] = Cytotoxicity against human 276L cells after 4 days by propidium iodide assay; details: 96 h; method in brief: as §1
[8] = Cytotoxicity against human 1781L cells after 4 days by propidium iodide assay; details: 96 h; method in brief: as §1
[9] = Cytotoxicity against human 276 cells after 7 to 20 days by clonogenic assay; method in brief: as §2
[10] = Cytotoxicity against human 899L cells after 4 days by propidium iodide assay; details: 96 h; method in brief: as §1
[11] = Cytotoxicity against human BXF T24 cells after 4 days by propidium iodide assay; details: T-24, 96 h; method in brief: as §1
[12] = Cytotoxicity against human RXF 944L cells after 4 days by propidium iodide assay; details: 96 h; method in brief: as §1
HT-29 = assay: Cytotoxicity against human HT-29 cells after 4 days by propidium iodide assay; details: HT-29, 96 h; method in brief: as §1
[13] = Cytotoxicity against human 575 cells after 7 to 20 days by clonogenic assay; method in brief: as §2
[14] = Cytotoxicity against human 498NL cells after 4 days by propidium iodide assay; details: 96 h; method in brief: as §1
[15] = Cytotoxicity against human 289L cells after 4 days by propidium iodide assay; details: 96 h; method in brief: as §1
[16] = Cytotoxicity against human GXF251L cells after 4 days by propidium iodide assay; details: GXF 251L, 96 h; method in brief: as §1
[17] = Cytotoxicity against human NSB008 cells after 7 to 20 days by clonogenic assay
Method in brief: (§3)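 Colony formation assay on hematopoietic stem cells from cord blood, used as nonmalignant tissue. Cells were embedded and incubated in culture medium containing methyl cellulose. Potency is given as IC50.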

NCI-H460 = assay: Cytotoxicity against human H460 cells after 4 days by propidium iodide assay; details: NCI-H460, 96 h; method in brief: as §1
[18] = Cytotoxicity against human 514 cells after 7 to 20 days by clonogenic assay; method in brief: as §2
[19] = Cytotoxicity against human 1218 cells after 7 to 20 days by clonogenic assay; method in brief: as §2
[20] = Cytotoxicity against human RXF631 cells after 7 to 20 days by clonogenic assay; details: RXF 631; method in brief: as §2
[21] = Cytotoxicity against human 1619L cells after 4 days by propidium iodide assay; details: 96 h, in the assay text read “MTT assay” for “propidium iodide assay”; method in brief: as §1
[22] = Cytotoxicity against human 1657L cells after 4 days by propidium iodide assay; details: 96 h; method in brief: as §1
[23] = Cytotoxicity against human 629L cells after 4 days by propidium iodide assay; details: 96 h; method in brief: as §1
LNCaP = assay: Cytotoxicity against human LNCAP cells after 4 days by propidium iodide assay; details: 96 h; method in brief: as §1
[24] = Cytotoxicity against human 1752L cells after 4 days by propidium iodide assay; details: 96 h; method in brief: as §1
MCF7 = assay: Cytotoxicity against human MCF7 cells after 4 days by propidium iodide assay; details: MCF7, 96 h; method in brief: as §1
[25] = Cytotoxicity against human 526L cells after 4 days by propidium iodide assay; details: 96 h; method in brief: as §1
HCT-116 = assay: Cytotoxicity against human HCT116 cells after 4 days by propidium iodide assay; details: HCT-116, 96 h; method in brief: as §1
[26] = Cytotoxicity against human LXFA 629L cells after 7 to 20 days by clonogenic assay; method in brief: as §2
[27] = Cytotoxicity against human 1121L cells after 4 days by propidium iodide assay; details: 96 h; method in brief: as §1
[28] = Cytotoxicity against human 394NL cells after 4 days by propidium iodide assay; details: 96 h; method in brief: as §1
[29] = Cytotoxicity against human 899 cells after 7 to 20 days by clonogenic assay; method in brief: as §2
[30] = Cytotoxicity against human NSB005 cells after 7 to 20 days by clonogenic assay; method in brief: as §3
[31] = Cytotoxicity against human 401 cells after 7 to 20 days by clonogenic assay; method in brief: as §2
[32] = Cytotoxicity against human RXF 486L cells after 4 days by propidium iodide assay; details: 96 h; method in brief: as §1
[33] = Cytotoxicity against human 520L cells after 4 days by propidium iodide assay; details: 96 h, in the assay text read “MTT assay” for “propidium iodide assay”; method in brief: as §1
[34] = Cytotoxicity against human MEXF 462NL cells after 4 days by propidium iodide assay; details: 96 h; method in brief: as §1
[35] = Cytotoxicity against human 536L cells after 4 days by propidium iodide assay; details: 96 h; method in brief: as §1
[36] = Cytotoxicity against human 514L cells after 4 days by propidium iodide assay; details: 96 h; method in brief: as §1
[37] = Cytotoxicity against human LXFA 526 cells after 7 to 20 days by clonogenic assay; method in brief: as §2
[38] = Cytotoxicity against human UXF 1138L cells after 4 days by propidium iodide assay; details: 96 h; method in brief: as §1
OVCAR-3 = assay: Cytotoxicity against human OVCAR-3 cells after 4 days by propidium iodide assay; details: OVCAR-3, 96 h; method in brief: as §1
[39] = Cytotoxicity against human 393NL cells after 4 days by propidium iodide assay; details: 96 h; method in brief: as §1
[40] = in the assay text read “MTT assay” for “propidium iodide assay”

CNC1=CC(=O)c2cc(C)ncc2C1=O
IC50 (CWR22R): 4.69 µM | IC50 [1]: 4.88 µM | IC50 [2]: 8.35 µM | IC50 [3]: 17.3 µM | IC50 [4]: 10.3 µM | IC50 (PANC-1): 3.83 µM | IC50 (DU-145): 340 nM | IC50 [5]: 10.3 µM | IC50 [6]: 6.04 µM | IC50 (SF-268): 1800 nM | IC50 [7]: 350 nM | IC50 [8]: 9.89 µM | IC50 [9]: 330 nM | IC50 [10, 40]: 6.6 µM | IC50 [11]: 610 nM | IC50 [12]: 5.43 µM | IC50 (HT-29): 1980 nM | IC50 [13]: 8.35 µM | IC50 [14]: 5.21 µM | IC50 [15]: 3.04 µM | IC50 [16]: 3600 nM | IC50 [17]: 4.53 µM | IC50 (NCI-H460): 3.92 µM | IC50 [18]: 50 nM | IC50 [19]: 4.34 µM | IC50 [20]: 7.81 µM | IC50 [21]: 4.01 µM | IC50 [22, 40]: 4.93 µM | IC50 [23]: 1180 nM | IC50 (LNCaP): 6.36 µM | IC50 [24]: 6.02 µM | IC50 (MCF7): 1110 nM | IC50 [25]: 10.6 µM | IC50 (HCT-116): 3.62 µM | IC50 [26]: 1630 nM | IC50 [27]: 6.56 µM | IC50 [28]: 5.72 µM | IC50 [29]: 5.35 µM | IC50 [30]: 4.58 µM | IC50 [31]: 3.89 µM | IC50 [32]: 50.6 µM | IC50 [33]: 240 nM | IC50 [34]: 19 µM | IC50 [35]: 380 nM | IC50 [36]: 2020 nM | IC50 [37]: 4.31 µM | IC50 [38, 40]: 2230 nM | IC50 (OVCAR-3; [40]): 7.64 µM | IC50 [39]: 4160 nM

CNC1=C(Cl)C(=O)c2cc(C)ncc2C1=O
IC50 (CWR22R): 5.67 µM | IC50 [1]: 1.54 µM | IC50 [3]: 3.55 µM | IC50 [5]: 1.38 µM | IC50 [6]: 3.23 µM | IC50 [7]: 360 nM | IC50 [10]: 13.9 µM | IC50 [14]: 1.34 µM | IC50 [15]: 5.96 µM | IC50 [16]: 1750 nM | IC50 [22]: 1.81 µM | IC50 [23]: 1230 nM | IC50 [24]: 5.19 µM | IC50 [32]: 17.9 µM | IC50 [34]: 5.64 µM | IC50 [38]: 1680 nM | IC50 (OVCAR-3): 2 µM | IC50 [39]: 1570 nM
